≈ marks a conversion by molar mass, not a printed value.
How the values were obtained:
[1] = Aqueous solubility of the compound at pH 7.4 after 30 mins by nephelometric analysis; assay type: physicochemical; conditions: buffer
[2] = target: T1, Glutamate NMDA receptor; Grin1/Grin2c (Rattus norvegicus) (UniProt P35439+Q00961); test: Positive allosteric modulation of recombinant rat GluN1a/GluN2C receptor expressed in Xenopus laevis oocytes assessed as increase in glycine/L-glutamate-induced channel current at 30 uM by two-electrode voltage clamp method relative to control; assay type: cell-based
In short: (§1)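 Oocytes expressing rat GluN1/GluN2C or GluN2D, held at −40 mV in HEPES-buffered Ba2+ solution, pH 7.4, 23 °C. Current given as percent of agonist-alone response. Doubling concentration is the concentration giving 2-fold response; reported as […] log. 6–19 oocytes from 2–3 frogs.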

[3] = target: T2, Ionotropic glutamate receptor NMDA 1/2D (Rattus norvegicus) (UniProt P35439+Q62645); test: Positive allosteric modulation of recombinant rat GluN1a/GluN2D receptor expressed in Xenopus laevis oocytes assessed as increase in glycine/L-glutamate-induced channel current at 30 uM by two-electrode voltage clamp method relative to control; assay type: cell-based
In short: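 Oocytes expressing rat GluN1/GluN2C or GluN2D, held at −40 mV in HEPES-buffered Ba2+ solution, pH 7.4, 23 °C. […] Current given as percent of agonist-alone response. […] Doubling concentration is the concentration giving 2-fold response; reported as […] log. 6–19 oocytes from 2–3 frogs.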

[4] = target: T3, Glutamate NMDA receptor; Grin1/Grin2a (Rattus norvegicus, UniProt P35439+Q00959); test: Positive allosteric modulation of recombinant rat GluN1a/GluN2A receptor expressed in Xenopus laevis oocytes assessed as increase in glycine/L-glutamate-induced channel current at 10 to 30 uM by two-electrode voltage clamp method relative to control; assay type: cell-based
T3 sequence (Q00959 whole entry, other chains not shown): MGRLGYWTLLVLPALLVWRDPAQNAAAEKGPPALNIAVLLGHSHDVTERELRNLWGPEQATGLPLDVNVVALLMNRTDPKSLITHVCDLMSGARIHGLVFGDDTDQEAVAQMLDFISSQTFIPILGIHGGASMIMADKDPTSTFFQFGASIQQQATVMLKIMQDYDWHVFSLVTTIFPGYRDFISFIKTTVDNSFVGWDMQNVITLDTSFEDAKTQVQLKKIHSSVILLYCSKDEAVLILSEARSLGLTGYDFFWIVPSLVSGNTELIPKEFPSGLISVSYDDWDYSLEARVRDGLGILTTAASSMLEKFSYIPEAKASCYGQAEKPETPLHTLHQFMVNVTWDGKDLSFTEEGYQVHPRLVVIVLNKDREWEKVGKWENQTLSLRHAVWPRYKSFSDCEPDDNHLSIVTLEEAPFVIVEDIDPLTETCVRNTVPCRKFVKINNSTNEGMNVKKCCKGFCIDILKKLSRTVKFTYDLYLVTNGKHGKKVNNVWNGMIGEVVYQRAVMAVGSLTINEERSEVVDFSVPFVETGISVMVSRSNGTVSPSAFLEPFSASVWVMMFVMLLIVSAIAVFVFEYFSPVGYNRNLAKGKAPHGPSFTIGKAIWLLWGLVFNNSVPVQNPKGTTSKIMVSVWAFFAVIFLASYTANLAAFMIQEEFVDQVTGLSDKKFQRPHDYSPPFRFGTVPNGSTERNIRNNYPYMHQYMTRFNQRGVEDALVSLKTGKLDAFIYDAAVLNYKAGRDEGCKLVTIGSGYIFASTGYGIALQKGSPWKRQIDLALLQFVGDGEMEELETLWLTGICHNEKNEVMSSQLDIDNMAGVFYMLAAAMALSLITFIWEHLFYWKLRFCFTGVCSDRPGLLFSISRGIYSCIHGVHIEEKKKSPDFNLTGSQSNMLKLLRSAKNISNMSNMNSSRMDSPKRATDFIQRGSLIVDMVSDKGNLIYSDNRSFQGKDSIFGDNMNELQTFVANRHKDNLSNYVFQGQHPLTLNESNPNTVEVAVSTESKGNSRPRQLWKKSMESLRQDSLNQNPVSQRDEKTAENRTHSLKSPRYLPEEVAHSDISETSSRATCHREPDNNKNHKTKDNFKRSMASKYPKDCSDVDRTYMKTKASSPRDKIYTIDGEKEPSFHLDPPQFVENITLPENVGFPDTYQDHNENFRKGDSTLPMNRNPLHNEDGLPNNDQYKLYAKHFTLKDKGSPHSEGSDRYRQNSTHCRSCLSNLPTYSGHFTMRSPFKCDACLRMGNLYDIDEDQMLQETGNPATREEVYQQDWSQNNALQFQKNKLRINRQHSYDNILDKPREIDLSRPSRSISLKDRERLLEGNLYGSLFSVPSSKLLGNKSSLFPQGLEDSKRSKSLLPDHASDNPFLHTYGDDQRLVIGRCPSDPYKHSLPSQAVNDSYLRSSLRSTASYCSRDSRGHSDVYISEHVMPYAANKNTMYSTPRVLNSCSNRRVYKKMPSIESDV
In short: (§2)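 TEVC at −40 mV, 23 °C, in 90 NaCl/1 KCl/0.5 BaCl/0.005 EDTA/10 HEPES (mM), pH 7.4. Oocytes expressed rat GluN1/GluN2A or GluN1/GluN2B. […] Some GluN2A oocytes were BAPTA-loaded. 4–17 oocytes from 1–3 frogs.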

[5] = target: T4, Glutamate NMDA receptor; Grin1/Grin2b (Rattus norvegicus, UniProt P35439+Q00960); test: Positive allosteric modulation of recombinant rat GluN1a/GluN2B receptor expressed in Xenopus laevis oocytes assessed as increase in glycine/L-glutamate-induced channel current at 10 to 30 uM by two-electrode voltage clamp method relative to control; assay type: cell-based; in short: as §2
T4 sequence (Q00960 whole entry, other chains not shown): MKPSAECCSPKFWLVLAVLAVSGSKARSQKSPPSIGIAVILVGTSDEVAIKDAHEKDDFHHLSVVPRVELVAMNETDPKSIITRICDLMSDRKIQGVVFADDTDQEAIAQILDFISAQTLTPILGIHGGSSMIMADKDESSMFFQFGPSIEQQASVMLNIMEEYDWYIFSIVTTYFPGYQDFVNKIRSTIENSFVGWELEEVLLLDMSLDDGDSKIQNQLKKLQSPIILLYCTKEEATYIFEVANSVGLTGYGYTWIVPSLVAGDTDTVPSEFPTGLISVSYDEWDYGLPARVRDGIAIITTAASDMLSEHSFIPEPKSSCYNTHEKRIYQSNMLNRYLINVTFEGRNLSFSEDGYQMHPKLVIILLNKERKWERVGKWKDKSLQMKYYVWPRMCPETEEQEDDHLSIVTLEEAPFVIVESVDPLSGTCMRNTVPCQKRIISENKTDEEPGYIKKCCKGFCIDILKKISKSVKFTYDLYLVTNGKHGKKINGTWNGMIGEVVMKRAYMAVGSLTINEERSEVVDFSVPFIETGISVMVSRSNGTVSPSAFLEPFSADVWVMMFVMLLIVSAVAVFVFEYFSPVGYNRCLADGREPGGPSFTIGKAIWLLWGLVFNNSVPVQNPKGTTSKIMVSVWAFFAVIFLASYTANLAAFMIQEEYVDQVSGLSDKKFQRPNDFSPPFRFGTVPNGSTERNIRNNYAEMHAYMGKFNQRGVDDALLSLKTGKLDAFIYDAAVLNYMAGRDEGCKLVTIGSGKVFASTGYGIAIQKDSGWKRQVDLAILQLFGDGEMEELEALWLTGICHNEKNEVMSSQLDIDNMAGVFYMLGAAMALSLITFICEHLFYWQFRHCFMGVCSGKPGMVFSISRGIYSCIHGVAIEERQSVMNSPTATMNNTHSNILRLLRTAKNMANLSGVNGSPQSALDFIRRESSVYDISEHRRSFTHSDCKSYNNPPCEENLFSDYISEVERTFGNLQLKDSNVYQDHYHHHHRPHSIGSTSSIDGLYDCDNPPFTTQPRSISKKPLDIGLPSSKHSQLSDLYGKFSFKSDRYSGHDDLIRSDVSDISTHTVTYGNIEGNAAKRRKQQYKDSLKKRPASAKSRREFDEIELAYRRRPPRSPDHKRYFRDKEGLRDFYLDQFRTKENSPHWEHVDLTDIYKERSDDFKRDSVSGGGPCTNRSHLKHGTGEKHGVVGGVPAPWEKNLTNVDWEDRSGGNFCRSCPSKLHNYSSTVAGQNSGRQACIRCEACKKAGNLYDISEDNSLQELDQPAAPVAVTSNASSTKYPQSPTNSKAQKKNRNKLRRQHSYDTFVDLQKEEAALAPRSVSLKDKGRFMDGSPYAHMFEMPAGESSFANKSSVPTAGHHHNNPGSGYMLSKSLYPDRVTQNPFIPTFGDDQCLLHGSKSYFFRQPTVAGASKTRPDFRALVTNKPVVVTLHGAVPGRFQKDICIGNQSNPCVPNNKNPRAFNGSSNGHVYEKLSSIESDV

[6] = target: Glutamate NMDA receptor; Grin1/Grin2c (Rattus norvegicus, UniProt P35439+Q00961)
[7] = target: Ionotropic glutamate receptor NMDA 1/2D (Rattus norvegicus, UniProt P35439+Q62645)
[8] = target: T3, Glutamate NMDA receptor; Grin1/Grin2a; test: Positive allosteric modulation of recombinant rat GluN1a/GluN2A receptor expressed in Xenopus laevis oocytes assessed as change in 30 uM glycine/3 uM L-glutamate-induced channel current at 30 uM by two-electrode voltage clamp method (reference value: 40 +/- 4%); assay type: cell-based
[9] = target: T4, Glutamate NMDA receptor; Grin1/Grin2b; test: Positive allosteric modulation of recombinant rat GluN1a/GluN2B receptor expressed in Xenopus laevis oocytes assessed as change in 30 uM glycine/3 uM L-glutamate-induced channel current at 30 uM by two-electrode voltage clamp method (reference value: 84 +/- 1%); assay type: cell-based; conditions: read-out: %max
[10] = target: T1, Glutamate NMDA receptor; Grin1/Grin2c (Rattus norvegicus); test: Positive allosteric modulation of recombinant rat GluN1a/GluN2C receptor expressed in Xenopus laevis oocytes assessed as change in 30 uM glycine/0.5 uM L-glutamate-induced channel current at 30 uM by two-electrode voltage clamp method (reference value: 54 +/- 1%); assay type: cell-based
In short: (§3)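 Oocytes expressing rat GluN1/GluN2C or GluN1/GluN2D, TEVC at −40 mV, pH 7.4, 23 °C. […] 30 μM glycine in all solutions per footnote. Vehicle versus drug compared by paired t-test; mean ± SEM.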

[11] = target: T2, Ionotropic glutamate receptor NMDA 1/2D (Rattus norvegicus); test: Positive allosteric modulation of recombinant rat GluN1a/GluN2D receptor expressed in Xenopus laevis oocytes assessed as change in 30 uM glycine/0.5 uM L-glutamate-induced channel current at 30 uM by two-electrode voltage clamp method (reference value: 54 +/- 1%); assay type: cell-based; in short: as §3
[12] = Cmax in C57Bl/6 mouse at 10 mg/kg, ip by LC/MS/MS analysis; assay type: ADME, organism-based; parameters: dose 10 mg/kg, route intraperitoneal; conditions: in vivo
In short: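 Male fed C57BL/6 mice, 6–8 weeks, given 10 mg/kg i.p. (1 mg/mL, 10 mL/kg) in 50% PEG400/water. […] Samples protein-precipitated with acetonitrile, brain homogenised 1:4 in water, quantified by LC-MS/MS with verapamil internal standard.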

[13] = Half life in C57Bl/6 mouse at 10 mg/kg, ip by LC/MS/MS analysis; assay type: ADME, organism-based; conditions: in vivo
In short: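 Male, fed C57BL/6 mice (6–8 weeks) got a single i.p. dose of 10 mg/kg (1 mg/mL) in 50% PEG400/water. […] Brain was homogenized 1:4 in water. Samples were acetonitrile-precipitated and measured by LC-MS/MS against a verapamil internal standard. Brain:plasma was reported from AUClast.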

[14] = Drug level in C57Bl/6 mouse brain at 10 mg/kg, ip measured at 0.25 hrs by LC/MS/MS analysis; assay type: ADME, organism-based; conditions: read-out: Drug uptake
In short: (§4)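 Fed male mice, 6–8 weeks old, n = 15, 3 per time point. Dosed ip at 10 mg/kg (1 mg/mL) in 50% PEG400/water. […] Brain homogenized 1:4 in water. Samples acetonitrile-precipitated and quantified by LC-MS/MS with verapamil as internal standard.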

[15] = Drug level in C57Bl/6 mouse plasma at 10 mg/kg, ip measured at 0.25 hrs by LC/MS/MS analysis; assay type: ADME, organism-based; in short: as §4
[16] = Protein binding in rat plasma at 1 uM measured after 60 mins by equilibrium dialysis based LC/MS/MS analysis; assay type: ADME, cell-free; conditions: read-out: PPB (converted)
[17] = Fraction unbound in rat plasma at 1 uM measured after 60 mins by equilibrium dialysis based LC/MS/MS analysis; assay type: ADME, cell-free
[18] = Cmax in C57Bl/6 mouse at 20 mg/kg, ip by LC/MS/MS analysis; assay type: ADME, organism-based; parameters: dose 20 mg/kg, route intraperitoneal; conditions: in vivo
[19] = Half life in C57Bl/6 mouse at 20 mg/kg, ip by LC/MS/MS analysis; assay type: ADME, organism-based; conditions: in vivo
[20] = Ratio of drug level in brain to plasma in C57Bl/6 mouse at 20 mg/kg, ip by LC/MS/MS analysis; assay type: ADME, organism-based; conditions: read-out: BPR
[21] = target: T1, Glutamate NMDA receptor; Grin1/Grin2c (Rattus norvegicus); test: Positive allosteric modulation of recombinant rat GluN1a/GluN2C receptor expressed in Xenopus laevis oocytes assessed as increase in glycine/L-glutamate-induced channel current by measuring log of doubling concentration by two-electrode voltage clamp method; assay type: cell-based; in short: as §1
[22] = target: T3, Glutamate NMDA receptor; Grin1/Grin2a; test: Positive allosteric modulation of recombinant rat GluN1a/GluN2A receptor expressed in Xenopus laevis oocytes assessed as change in 30 to 100 uM glycine/3 uM L-glutamate-induced channel current at 30 uM by two-electrode voltage clamp method (reference value: 46 +/- 5%); assay type: cell-based
[23] = target: T4, Glutamate NMDA receptor; Grin1/Grin2b; test: Positive allosteric modulation of recombinant rat GluN1a/GluN2B receptor expressed in Xenopus laevis oocytes assessed as change in 30 to 100 uM glycine/3 uM L-glutamate-induced channel current at 30 uM by two-electrode voltage clamp method (reference value: 79 +/- 1%); assay type: cell-based; conditions: read-out: %max
[24] = target: T1, Glutamate NMDA receptor; Grin1/Grin2c (Rattus norvegicus); test: Positive allosteric modulation of recombinant rat GluN1a/GluN2C receptor expressed in Xenopus laevis oocytes assessed as change in […]/0.3 uM L-glutamate-induced channel current at 30 uM by two-electrode voltage clamp method (reference value: 19 +/- 3%); assay type: cell-based; in short: as §3
[25] = target: T2, Ionotropic glutamate receptor NMDA 1/2D (Rattus norvegicus); test: Positive allosteric modulation of recombinant rat GluN1a/GluN2D receptor expressed in Xenopus laevis oocytes assessed as change in […]/0.3 uM L-glutamate-induced channel current at 30 uM by two-electrode voltage clamp method (reference value: 29 +/- 2%); assay type: cell-based; in short: as §3
[26] = target: T2, Ionotropic glutamate receptor NMDA 1/2D (Rattus norvegicus); test: Positive allosteric modulation of recombinant rat GluN1a/GluN2D receptor expressed in Xenopus laevis oocytes assessed as increase in 10 uM glycine/L-glutamate-induced channel current at 30 uM in presence of NMDAR antagonist DL-APV by two-electrode voltage clamp method relative to control; assay type: cell-based
In short: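 GluN1/GluN2D oocytes, TEVC at −40 mV. 30 μM compound applied with 10 μM glycine plus 50 μM DL-APV (glutamate-site antagonist).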

[27] = target: T2, Ionotropic glutamate receptor NMDA 1/2D (Rattus norvegicus); test: Positive allosteric modulation of recombinant rat GluN1a/GluN2D receptor expressed in Xenopus laevis oocytes assessed as increase in glycine/10 uM L-glutamate-induced channel current at 30 uM in presence of NMDAR antagonist 7-CKA by two-electrode voltage clamp method relative to control; assay type: cell-based

SMILES	solubility kinetic at 0.5 h [1]	%max [2]	%max [3]	Activity [4]	Activity [5]	EC50 [6]	EC50 [7]	other results
COc1ccc(OCC2c3cccn3CCN2C(=O)c2cccc(Cl)c2)cc1 (stereo not given)	36 µM (≈ 14.3 µg/mL)	370%	370%	Not Active	Not Active	2510 nM	3160 nM	–
COc1ccc(OC[C@@H]2c3cccn3CC(=O)N2Cc2cccc(F)c2)cc1	74 µM (≈ 28.2 µg/mL)	100%	88%	Not Active	Not Active	–	–	%max [8]: 45%; activity at 30 µM [9]: 85%; %max [10]: 57%; %max [11]: 72%
COc1ccc(OCC2c3cccn3CC(=O)N2Cc2cccc(F)c2)cc1 (stereo not given)	74 µM (≈ 28.2 µg/mL)	350%	350%	Not Active	Not Active	3160 nM	3160 nM	Cmax [12]: 1830 nM; t1/2 [13]: 1.07 h; concentration at 0.25 h [14]: 2500 nM; concentration at 0.25 h [15]: 1830 nM; fraction unbound at 1 h, 1 µM [16]: 0.013
COc1ccc(OCC2c3cc(OC)c(OC)cc3CCN2C(=O)c2cccc(Cl)c2)cc1 (stereo not given)	–	230%	220%	–	–	–	–	fraction unbound at 1 h, 1 µM [17]: < 0.0001; Cmax [18]: 2160 nM; half-life [19]: 1.35 h; Kp [20]: 6.7; fraction unbound at 1 h, 1 µM [16]: < 0.001
COc1ccc(OCC2c3ccc(OC)cc3CC(=O)N2CC(F)(F)F)cc1 (stereo not given)	–	330%	160%	Not Active	Not Active	–	–	log(activity) [21]: > -4.5
COc1ccc(OC[C@H]2c3cccn3CCN2C(=O)c2cccc(C(F)(F)F)c2)cc1	58 µM (≈ 25 µg/mL)	460%	540%	Not Active	Not Active	1260 nM	1260 nM	–
COc1ccc(OCC2c3cccn3CC(=O)N2Cc2cccc(C(F)(F)F)c2)cc1 (stereo not given)	57 µM (≈ 24.5 µg/mL)	300%	400%	Not Active	Not Active	1260 nM	1580 nM	–
COc1ccc(OC[C@H]2c3cccn3CC(=O)N2Cc2cccc(F)c2)cc1	74 µM (≈ 28.2 µg/mL)	410%	390%	–	–	3160 nM	3160 nM	%max [22]: 53%; activity at 30 µM [23]: 77%; %max [24]: 48%; %max [25]: 55%; Activity [26]: 2.5%; Activity [27]: 0.4%

From ChEMBL document CHEMBL4627400, “Discovery of Dihydropyrrolo[1,2-a]pyrazin-3(4H)-one-Based Second-Generation GluN2C- and GluN2D-Selective Positive Allosteric Modulators (PAMs) of the N-Methyl-d-Aspartate (NMDA) Receptor” (J Med Chem, 2020)
